From ChEMBL document CHEMBL1926519, “B-Ring-modified and/or 5-demethylated nobiletin congeners: inhibitory activity against pro-MMP-9 production” (Bioorg Med Chem, 2011)
The source made the active and inactive calls. No cut-off for these calls is given here.

Tests used:
[1] = Inhibition of TNFalpha-stimulated pro MMP9 production in human SRA 01/04 cells after 24 hrs by SDS-PAGE based gelatin zymography assay; assay type: functional, cell-based
In short: (§1)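 Confluent SRA01/04 cells (DMEM, 20% heat-inactivated FBS, 37 °C, 5% CO2) treated 24 h with test sample at 0.25, 1, 4, 16, 64 µM plus PMA 10 nM or TNF-a 10 ng/mL. Media run on 10% SDS–PAGE with 0.6 mg/mL gelatin, incubated at 37 °C in Tris–HCl pH 7.5/CaCl2/ZnCl2, Coomassie-stained. Pro-MMP-9 bands quantified densitometrically, giving IC50, triplicate means.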

Homo sapiens = species on record: Homo sapiens; test: Inhibition of PMA-stimulated pro MMP9 production in human SRA 01/04 cells at 64 uM after 24 hrs by SDS-PAGE based gelatin zymography assay; assay type: functional, cell-based
[2] = Cytotoxicity against human SRA 01/04 cells at 64 uM after 24 hrs by LDH release assay; assay type: cell-based
In short: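 SRA01/04 lens epithelial cells seeded at 5,000/well, after 15–18 h washed with serum-free medium and exposed 24 h to test sample, final 64 lmol/L from DMSO stock. LDH in supernatant read at 570 nm. Percent specific release = (S−N)/(P−N)×100, P being 0.2% Tween-20 lysis and N cell- and serum-free medium. Triplicate means.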

[3] = Inhibition of PMA-stimulated pro MMP9 production in human SRA 01/04 cells after 24 hrs by SDS-PAGE based gelatin zymography assay; assay type: functional, cell-based; in short: as §1
[4] = Ratio of IC50 for PMA-stimulated pro MMP9 production in human SRA 01/04 cells to IC50 for TNFalpha-stimulated pro MMP9 production in human SRA 01/04 cells; assay type: functional

Row | IC50 [1] [µM] | IC50 [3] [µM] | SMILES | inhibition (Homo sapiens) | Activity [2] | Ratio IC50 [4]
1 | 23.5 | 2.5 | COc1c(OC)c(OC)c2c(=O)cc(-c3cccc(O)c3)oc2c1OC | inactive | Non-toxic | 
2 |  |  | COc1c(OC)c(OC)c2c(=O)cc(-c3ccc(OCc4ccccc4)cc3)oc2c1OC |  | Toxic | 
3 | 14.3 | 2.6 | COc1c(OC)c(OC)c2c(=O)cc(-c3ccc(O)cc3)oc2c1OC |  | Non-toxic | 
4 | 42.4 | 3 | COc1ccc(-c2cc(=O)c3c(O)c(OC)c(OC)c(OC)c3o2)cc1OC [5-DEMETHYLNOBILETIN] | inactive | Non-toxic | 14
5 | 33.2 | 6.8 | COc1ccc(-c2cc(=O)c3c(OC)c(OC)c(OC)c(OC)c3o2)cc1 [TANGERETIN] |  | Non-toxic | 
6 | 68 | 0.4 | COc1c(OC)c(OC)c2c(=O)cc(-c3ccccc3O)oc2c1OC |  | Non-toxic | 170
7 | 24 | 13.7 | COc1ccccc1-c1cc(=O)c2c(OC)c(OC)c(OC)c(OC)c2o1 |  | Non-toxic | 
8 | 10.6 | 0.7 | COc1cc(-c2cc(=O)c3c(O)c(OC)c(OC)c(OC)c3o2)ccc1O |  | Non-toxic | 15
9 | 25.8 | 12 | COc1cc(OC)cc(-c2cc(=O)c3c(OC)c(OC)c(OC)c(OC)c3o2)c1 |  | Non-toxic | 
10 | 24 | 8.1 | COc1c(OC)c(OC)c2c(=O)cc(-c3cc(O)cc(O)c3)oc2c1OC |  | Non-toxic | 
11 | 29.6 | 1.5 | COc1ccc(-c2cc(=O)c3c(O)c(OC)c(OC)c(OC)c3o2)cc1O | inactive | Non-toxic | 
12 | 15.5 | 5.5 | COc1cccc(-c2cc(=O)c3c(OC)c(OC)c(OC)c(OC)c3o2)c1 |  | Non-toxic | 
13 | 22.3 | 3.5 | COc1c(OC)c(O)c2c(=O)cc(-c3ccc(O)cc3)oc2c1OC [XANTHOMICROL] |  | Non-toxic | 6
14 |  |  | COc1c(OC)c(OC)c2c(=O)cc(-c3cccc(OCc4ccccc4)c3)oc2c1OC |  | Toxic | 
